According to ChEMBL document CHEMBL1122064, “Synthesis and biological evaluation of 17-[131I]iodo-9-telluraheptadecanoic acid, a potential imaging agent” (J Med Chem, 1982):

Key:
Rattus norvegicus [1] = assay: Distribution of radioactivity in blood of Fischer 344 female rat after 10 min of intravenous administration; assay type: ADME, organism-based; settings: in vivo
Summary of the method: (§1)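 Female Fischer 344 rats (10-12 weeks, 170-200 g) with food and water ad libitum. The 131I-labelled fatty acid was taken up in ethanol, added dropwise to stirred 6% BSA at 40 °C (final ethanol 10%), filtered, and injected into a lateral tail vein under ether. Rats were CO2-anaesthetised and killed; organs were excised, rinsed, blotted, weighed and Ge(Li)-counted. Results are mean (range) % injected dose/g.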

Rattus norvegicus [2] = assay: Distribution of radioactivity in kidneys of Fischer 344 female rat after 2 min of intravenous administration; assay type: ADME, organism-based, Kidney; settings: in vivo; summary of the method: as §1
Rattus norvegicus [3] = assay: Distribution of radioactivity in Thyroid of Fischer 344 female rat after 60 min of intravenous administration; assay type: ADME, organism-based; settings: in vivo, 1 h; summary of the method: as §1
Rattus norvegicus [4] = assay: Distribution of radioactivity in lungs of Fischer 344 female rat after 10 min of intravenous administration; assay type: ADME, organism-based, Lung; settings: in vivo
Summary of the method: (§2)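 Female Fischer 344 rats, 10-12 weeks old, 170-200 g, fed ad libitum. The 131I-labelled fatty acid was dissolved in absolute ethanol, added dropwise to stirred 6% bovine serum albumin at 40 °C (final ethanol 10%), filtered, and injected into a lateral tail vein under ether anaesthesia. Organs were excised, rinsed, blotted and weighed, then counted by Ge(Li) analyzer as percent injected dose/g.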

Rattus norvegicus [5] = assay: Distribution of radioactivity in kidneys of Fischer 344 female rat after 6 hr of intravenous administration; assay type: ADME, organism-based, Kidney; settings: in vivo; summary of the method: as §1
Rattus norvegicus [6] = assay: Distribution of radioactivity in lungs of Fischer 344 female rat after 2 hr of intravenous administration; assay type: ADME, organism-based, Lung; settings: in vivo; summary of the method: as §2
Rattus norvegicus [7] = assay: Distribution of radioactivity in lungs of Fischer 344 female rat after 4 days of intravenous administration; assay type: ADME, organism-based, Lung; settings: in vivo, 96 h; summary of the method: as §2
Rattus norvegicus [8] = assay: Distribution of radioactivity in blood of Fischer 344 female rat after 6 hr of intravenous administration; assay type: ADME, organism-based; settings: in vivo; summary of the method: as §1
Rattus norvegicus [9] = assay: Distribution of radioactivity in heart of Fischer 344 female rat after 2 hr of intravenous administration; assay type: ADME, organism-based; settings: in vivo; summary of the method: as §1
Rattus norvegicus [10] = assay: Distribution of radioactivity in heart of Fischer 344 female rat after 6 hr of intravenous administration; assay type: ADME, organism-based; settings: in vivo; summary of the method: as §1
Rattus norvegicus [11] = assay: Distribution of radioactivity in lungs of Fischer 344 female rat after 30 min of intravenous administration; assay type: ADME, organism-based, Lung; settings: in vivo, 0.5 h
Summary of the method: (§3)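 Female Fischer 344 rats, 10-12 weeks, 170-200 g, fed ad libitum. The labelled fatty acid was given in 6% bovine serum albumin via a lateral tail vein under ether anaesthesia. Rats were killed by CO2 anaesthesia and cervical fracture; organs were excised, rinsed, blotted, weighed and counted by Ge(Li) analyzer. Results are mean percent injected dose/g with range.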

Rattus norvegicus [12] = assay: Distribution of radioactivity in liver of Fischer 344 female rat after 4 of days intravenous administration; assay type: ADME, organism-based; settings: in vivo; summary of the method: as §2
Rattus norvegicus [13] = assay: Distribution of radioactivity in Thyroid of Fischer 344 female rat after 10 min of intravenous administration; assay type: ADME, organism-based; settings: in vivo; summary of the method: as §1
Rattus norvegicus [14] = assay: Distribution of radioactivity in brain of Fischer 344 female rat after 24 hr of intravenous administration; assay type: ADME, organism-based; settings: in vivo; summary of the method: as §1
Rattus norvegicus [15] = assay: Distribution of radioactivity in blood of Fischer 344 female rat after 2 min of intravenous administration; assay type: ADME, organism-based; settings: in vivo; summary of the method: as §1
Rattus norvegicus [16] = assay: Distribution of radioactivity in kidneys of Fischer 344 female rat after 4 days of intravenous administration; assay type: ADME, organism-based, Kidney; settings: in vivo, 96 h; summary of the method: as §1
Rattus norvegicus [17] = assay: Distribution of radioactivity in brain of Fischer 344 female rat after 10 min of intravenous administration; assay type: ADME, organism-based; settings: in vivo; summary of the method: as §1
Rattus norvegicus [18] = assay: Distribution of radioactivity in blood of Fischer 344 female rat after 60 min of intravenous administration; assay type: ADME, organism-based; settings: in vivo, 1 h
Rattus norvegicus [19] = assay: Distribution of radioactivity in heart of Fischer 344 female rat after 2 min of intravenous administration; assay type: ADME, organism-based; settings: in vivo; summary of the method: as §1
Rattus norvegicus [20] = assay: Distribution of radioactivity in lungs of Fischer 344 female rat after 24 hr of intravenous administration; assay type: ADME, organism-based, Lung; settings: in vivo; summary of the method: as §2
Rattus norvegicus [21] = assay: Distribution of radioactivity in brain of Fischer 344 female rat after 60 min of intravenous administration; assay type: ADME, organism-based; settings: in vivo, 1 h; summary of the method: as §1
Rattus norvegicus [22] = assay: Distribution of radioactivity in liver of Fischer 344 female rat after 60 min of intravenous administration; assay type: ADME, organism-based; settings: in vivo, 1 h; summary of the method: as §3
Rattus norvegicus [23] = assay: Distribution of radioactivity in liver of Fischer 344 female rat after 2 min of intravenous administration; assay type: ADME, organism-based; settings: in vivo; summary of the method: as §2
Rattus norvegicus [24] = assay: Distribution of radioactivity in liver of Fischer 344 female rat after 24 hr of intravenous administration; assay type: ADME, organism-based; settings: in vivo; summary of the method: as §2
Rattus norvegicus [25] = assay: Distribution of radioactivity in kidneys of Fischer 344 female rat after 60 min of intravenous administration; assay type: ADME, organism-based, Kidney; settings: in vivo, 1 h
Rattus norvegicus [26] = assay: Distribution of radioactivity in liver of Fischer 344 female rat after 2 hr of intravenous administration; assay type: ADME, organism-based; settings: in vivo; summary of the method: as §1
Rattus norvegicus [27] = assay: Distribution of radioactivity in blood of Fischer 344 female rat after 7 days of intravenous administration; assay type: ADME, organism-based; settings: in vivo, 168 h; summary of the method: as §1
Rattus norvegicus [28] = assay: Distribution of radioactivity in heart of Fischer 344 female rat after 24 hr of intravenous administration; assay type: ADME, organism-based; settings: in vivo; summary of the method: as §1
Rattus norvegicus [29] = assay: Distribution of radioactivity in brain of Fischer 344 female rat after 4 days of intravenous administration; assay type: ADME, organism-based; settings: in vivo, 96 h; summary of the method: as §1
Rattus norvegicus [30] = assay: Distribution of radioactivity in Thyroid of Fischer 344 female rat after 24 hr of intravenous administration; assay type: ADME, organism-based; settings: in vivo; summary of the method: as §1
Rattus norvegicus [31] = assay: Distribution of radioactivity in Thyroid of Fischer 344 female rat after 7 days of intravenous administration; assay type: ADME, organism-based; settings: in vivo, 168 h; summary of the method: as §1
Rattus norvegicus [32] = assay: Distribution of radioactivity in heart of Fischer 344 female rat after 30 min of intravenous administration; assay type: ADME, organism-based; settings: in vivo, 0.5 h

In the case of `O=C(O)CCCCCCCC[Te]CCCCCCCC[131I]`, the Distribution of radioactivity (Rattus norvegicus [1]) is reported as 0.88 dose g-1, the Distribution of radioactivity (Rattus norvegicus [2]) is reported as 1.36 dose g-1 and the Distribution of radioactivity (Rattus norvegicus [3]) is reported as 74.7 dose g-1. It also gave a Distribution of radioactivity (Rattus norvegicus [4]) of 1.11 dose g-1, a Distribution of radioactivity (Rattus norvegicus [5]) of 0.36 dose g-1 and a Distribution of radioactivity (Rattus norvegicus [6]) of 0.68 dose g-1. The Distribution of radioactivity (Rattus norvegicus [7]) was 0.06 dose g-1, the Distribution of radioactivity (Rattus norvegicus [8]) was 0.44 dose g-1 and the Distribution of radioactivity (Rattus norvegicus [9]) was 1.33 dose g-1. It also gave a Distribution of radioactivity (Rattus norvegicus [10]) of 0.57 dose g-1, a Distribution of radioactivity (Rattus norvegicus [11]) of 0.85 dose g-1 and a Distribution of radioactivity (Rattus norvegicus [12]) of 0.02 dose g-1. The Distribution of radioactivity (Rattus norvegicus [13]) was 12.1 dose g-1, the Distribution of radioactivity (Rattus norvegicus [14]) was 0.03 dose g-1 and the Distribution of radioactivity (Rattus norvegicus [15]) was 1.28 dose g-1. The Distribution of radioactivity (Rattus norvegicus [16]) was 0.03 dose g-1, the Distribution of radioactivity (Rattus norvegicus [17]) was 0.11 dose g-1 and the Distribution of radioactivity (Rattus norvegicus [18]) was 0.64 dose g-1. For the same compound, the Distribution of radioactivity (Rattus norvegicus [19]) was 2.39 dose g-1, the Distribution of radioactivity (Rattus norvegicus [20]) was 0.18 dose g-1 and the Distribution of radioactivity (Rattus norvegicus [21]) was 0.05 dose g-1. It also gave a Distribution of radioactivity (Rattus norvegicus [22]) of 1.16 dose g-1, a Distribution of radioactivity (Rattus norvegicus [23]) of 3.71 dose g-1 and a Distribution of radioactivity (Rattus norvegicus [24]) of 0.13 dose g-1. It also gave a Distribution of radioactivity (Rattus norvegicus [25]) of 0.68 dose g-1, a Distribution of radioactivity (Rattus norvegicus [26]) of 1.02 dose g-1 and a Distribution of radioactivity (Rattus norvegicus [27]) of 0.009 dose g-1. For the same compound, the Distribution of radioactivity (Rattus norvegicus [28]) was 0.11 dose g-1, the Distribution of radioactivity (Rattus norvegicus [29]) was < 0.007 dose g-1 and the Distribution of radioactivity (Rattus norvegicus [30]) was 475 dose g-1. It also gave a Distribution of radioactivity (Rattus norvegicus [31]) of 203 dose g-1 and a Distribution of radioactivity (Rattus norvegicus [32]) of 1.78 dose g-1.
